# Hit rate of the full screen: of about 130,000 compounds, about 1,000 (0.77%) were called active. Inconclusive results (about 1%) are left out.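 The calls were made as follows: active = activation at 2 µM above a set limit, confirmed on inspection of the cell images; inconclusive = above the set limit but not confirmed on image inspection; inactive = the rest.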 Many of the other results were omitted from the sample, so actives are more common in it than they were.
# Assay: insulin gene promoter stimulation in islet cells – imaging, TRM-6 cells, eGFP reporter, cell count, primary screen (AID 1296);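 as to activation: share of cells whose green reporter signal exceeds an intensity cutoff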
# Details: at 2 µM; activation: stronger effect = higher value, plate-scaled: unstimulated 0, stimulated control 100; normalized cell count: measured here: cell count (toxicity)
# Method in brief: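 material = TRM-6 human fetal islet cells, insulin promoter–eGFP reporter | input = 1,000 TRM-6 cells seeded per well | benchmarks = stimulated versus unstimulated wells as plate controls | measured by = automated fluorescence imaging of paraformaldehyde-fixed, Hoechst-counterstained cells, green channel | schedule = compound exposure 48 h, 37 °C | reagent = tamoxifen at 0.75 µM added at seeding for reporter induction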
SMILES,activation,normalized cell count [%]
C=CCn1c(CCc2ccc(OC(C)C)cc2)n[nH]c1=S,0% (inactive),117
O=C(CCCN1C(=O)/C(=C/c2ccco2)SC1=S)Nc1ccccc1,0% (inactive),158
Cc1cc(C)c2c(n1)nn1c(N3CCN(c4cccc(Cl)c4)CC3)cc(C)nc21,141% (inactive),99.8
O=C(Nc1ccncc1)c1cc2ccccc2o1,342% (inactive),93.3
COC(=O)c1ccc(CSc2ccccc2C)o1,230% (active),122
O=C(CSc1ncnc2scc(-c3ccccc3)c12)NCc1ccc2c(c1)OCO2,0% (inactive),109
COc1ccc(OCC(=O)N2CCN(C(=O)c3cccs3)CC2)cc1,9.09% (inactive),125
N#CCC(=O)NC(=O)NCC1CC1,9.09% (inactive),118
CCOc1ccc(NC(=S)NC(=O)/C=C/c2ccc(OC)cc2)c([N+](=O)[O-])c1,8.82% (inactive),139
COc1ccccc1-c1nc(SC)n[nH]1,-5.26% (inactive),131
Cn1cc(/C=C/c2nc3ccccc3c(=O)n2-c2cccc([N+](=O)[O-])c2)c2ccccc21,-9.09% (inactive),111
Cc1ccc(-n2ncc3c(Nc4cccc(C(=O)O)c4)ncnc32)cc1,6.67% (inactive),45
CN(C)CCCCCN(C)Cc1cc2ccccc2o1,319% (active),86.1
COc1ccc(OC)c(CNC(=O)c2cc(=O)[nH]c3ccc(S(=O)(=O)N4CCCC4)cc23)c1,0% (inactive),73.7
Cn1cccc1-c1nc2ccccc2n1C,300% (active),75.7
Cc1nc2ccc(C(=O)N3CCSCC3)cc2s1,6.06% (inactive),60.2
Cc1ccc(/C=N/NC(=O)Cn2ccc(C(F)(F)F)n2)o1,8.33% (inactive),128
CSCCC(=O)N1CCCC(CNC(=O)c2ccccc2Cl)C1 (stereo not drawn),7.14% (inactive),83
N#C/C(=C/c1ccc(N2CCCCC2)o1)C(=O)NCCc1c[nH]c2ccccc12,257% (active),92.9
Cc1noc(C)c1CCC(=O)O,5.56% (inactive),134
O=C(CSc1nc2ccccc2o1)N1c2ccccc2Sc2ccc(Cl)cc21,-4.44% (inactive),77.2
O=C(COc1ccc2c(C(F)(F)F)cc(=O)oc2c1)Nc1ccc2c(c1)OCCO2,2.7% (inactive),112
Cc1ccc2c(Cl)c(C(=O)NCCCn3ccnc3)sc2c1,352% (inactive),42
COc1cc(NC(=S)NNC(=O)CC(C)C)c(OC)cc1Cl,9.38% (inactive),70.7

# — PubChem BioAssay AID1296 (Columbia University Molecular Screening Center, 2008)
